# PubChem BioAssay
# Active and inactive are the calls of the source.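 Rule for the calls, unless noted: active = viability at or below 30% in both replicate assays; inconclusive = viability at or below 30% in just one of the two assays; inactive = the rest.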
# Assays:
# [1] = reduced viability of SK-BR-3 breast cancer cells – cell-based, 24 h, human, pilot screen (AID 572;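 active = viability at or below 10% of carrier control in both of two separate runs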;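 note: compound exposure lasted between 18 and 24 h rather than exactly 24 h; 100% = carrier-treated control wells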); details: SK-BR-3 viability, CellTiter-Glo luminescence, at 10 µM, stronger effect = lower value
# [2] = HUVEC growth inhibition – cell-based, human, primary screen (AID 575); details: HUVEC proliferation, CellTiter-Glo luminescence, 72 h; at 10 µM; stronger effect = lower value;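 note: 100% = median of untreated cell wells with 0.1% DMSO on each plate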
# In short: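 Assay system: primary human umbilical vein endothelial cells / Buffer or medium: endothelial basal medium with 2% FBS plus growth supplements / Compound dosing: one dose, 10 µM final, 0.1% DMSO / Timing: 72 h treatment at 37 °C / Signal: CTG luminescence / Benchmarks: 32 DMSO-only cell-control wells (high), 32 MePR drug-control wells (low) per plate / Plate: collagen-coated 384-well format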
# [3] = H69AR cell proliferation blockers – human, duplicate replicates, primary screen (AID 580;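 active = viability at or under a set limit in both replicates, limit being median viability minus 3 SD, cut at about 48% in these data, passing the limit was not always enough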;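 note: 100% = mean luminescence of untreated wells and 0% = no signal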); details: H69AR lung tumor cells viability, ATP luminescence, 72 h; at 10 µM; stronger effect = lower value
# [4] = MRP1 drug-resistance reversers in H69AR cells – cell-based, doxorubicin co-treatment, pilot screen (AID 601;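 active = viability loss from added drug above about 55%, and viability with drug at most 40%, in both replicates, limit read from the data, passing the limit was not always enough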); details: CellTiter-Glo, 72 h, at 10 µM; for differential viability (reversal): stronger effect = higher value
# [5] = yeast transport mutant growth inhibition pilot in 384-well plates, post-Golgi transport modulator project (AID 636; in the data active = inhibition above about 31%); details: absorbance 615 nm, about 18 h, stronger effect = higher value
# [6] = growth suppression of yeast trafficking mutant, preliminary HTS, modulators of trafficking downstream of Golgi apparatus project, 1536-format plate, OD 615 nm (AID 637; in the data active = inhibition above about 30%); details: yeast transport mutant growth, absorbance 615 nm, 18 h; stronger effect = higher value
# [7] = H69AR cells + 2 uM doxorubicin, measured here: viability with 2 uM doxorubicin, stronger effect = lower value
# [8] = H69AR cells, compound alone cytotoxicity
Compound,viability [1],viability [2],viability [3],differential viability (reversal) ([4]; H69AR cells + 2 uM doxorubicin),"viability [4, 7]","viability [4, 8]",inhibition [5],inhibition [6]
CC1CC(C)CN(c2nc3c(c(=O)[nH]c(=O)n3C)n2CCCSc2nc3ccccc3s2)C1 (configuration not stated),59% (inactive),115% (inactive),100% (inactive),-5.73% (inactive),106%,100%,-0.14% (inactive),4.36% (inactive)
O=C(NCc1cccs1)C1CC(=O)N(C2CCCC2)C1 (configuration not stated),87% (inactive),91.1% (inactive),94.4% (inactive),7.15% (inactive),87.3%,94.4%,2.6% (inactive),8.03% (inactive)
O=C(CN1CCN(c2ccccn2)CC1)N1c2ccccc2CCc2ccccc21,95% (inactive),88.1% (inactive),107% (inactive),-0.175% (inactive),108%,107%,-6.08% (inactive),-0.55% (inactive)
O=C(NCc1ccco1)c1cc2sccc2n1Cc1ccccc1,131% (inactive),97.3% (inactive),71.2% (inactive),-18.5% (inactive),89.7%,71.2%,3.01% (inactive),14.2% (inactive)
CCCS(=O)(=O)N1CCCC(C(=O)NC(C)c2ccc3c(c2)OCCO3)C1 (configuration not stated),79% (inactive),71.3% (inactive),93.9% (inactive),6.12% (inactive),87.8%,93.9%,-2.34% (inactive),0.49% (inactive)
Cc1ccc(S(=O)(=O)N2CCN(C(=O)N3CCOCC3)C2C)cc1 (configuration not stated),76% (inactive),103% (inactive),99% (inactive),-4.24% (inactive),103%,99%,-8.08% (inactive),-2.18% (inactive)
COc1ccc(NC(=O)N(C2CCCCC2)C2CCN(C(C)C)CC2)c(OC)c1,87% (inactive),100% (inactive),103% (inactive),19.4% (inactive),83.2%,103%,-2.73% (inactive),-7.87% (inactive)
COC(=O)Nc1sccc1C(=O)Nc1sccc1C(=O)OC,62% (inactive),88.5% (inactive),52.2% (inactive),-13.8% (inactive),66%,52.2%,2.47% (inactive),-2.36% (inactive)
Cc1cc(C(F)(F)F)nc(NCc2cccnc2)n1,97% (inactive),96.4% (inactive),92.5% (inactive),9.55% (inactive),82.9%,92.5%,-1.04% (inactive),-1.97% (inactive)
O=C(Cn1cnc2c(cnn2-c2ccccc2)c1=O)NCCc1ccccc1,102% (inactive),91.6% (inactive),91.8% (inactive),0.99% (inactive),90.8%,91.8%,-4.68% (inactive),-5.74% (inactive)
CCOC(=O)CSc1nc2sc(C)c(C)c2c(=O)[nH]1,98% (inactive),101% (inactive),92.2% (inactive),-15.3% (inactive),108%,92.2%,-4.79% (inactive),13.3% (inactive)
CCOC(=O)c1ccc(NS(=O)(=O)c2ccc3c(c2)CCCN3C(C)=O)cc1,118% (inactive),104% (inactive),89.8% (inactive),-8.91% (inactive),98.7%,89.8%,0.91% (inactive),-0.16% (inactive)
Cc1nc2ccc(F)cc2cc1C(=O)NCC1CCCO1 (configuration not stated),89% (inactive),90.3% (inactive),85.2% (inactive),-12.1% (inactive),97.3%,85.2%,-8.9% (inactive),3.27% (inactive)
O=C(CSc1nnc(-c2ccccc2)o1)NC1CCCCC1,75% (inactive),105% (inactive),98.5% (inactive),14.7% (inactive),83.9%,98.5%,-7.12% (inactive),3.55% (inactive)
